Experimental data as given in ChEMBL document CHEMBL1811801, “Structural modifications of quinolone-3-carboxylic acids with anti-HIV activity” (Bioorg Med Chem, 2011).

What was measured:
[1] = Cytotoxicity against human C8166 cells by MTT assay; format: cell-based
How it was run: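 Uninfected C8166 cells exposed to compound; viability read by MTT assay. CC50 is the concentration lowering normal uninfected cell viability by 50%. Values are means of at least two separate experiments.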

[2] = Selectivity index, ratio of CC50 for human C8166 cells to EC50 for HIV1 LAI 3B; format: toxicity, cell-based; settings: read-out: Ratio CC50/EC50
[3] = test system: Human immunodeficiency virus 1; test: Antiviral activity against HIV1 LAI 3B infected in human C8166 cells assessed as protection against virus-induced cytopathic effect by MTT assay; format: functional, organism-based; settings: Human immunodeficiency virus 1, LAI 3B
How it was run: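 C8166 cells infected with wild-type HIV-1 (LAI strain IIIB); protection from viral cytopathogenicity read by MTT assay. EC50 is the concentration protecting cells against virus-induced cytopathogenicity by 50%. Values are means of at least two separate experiments.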

Row | SMILES | CC50 [1] [µM] | selectivity ratio [2] | EC50 [3] [µM]
1 | CCCCCn1cc(C(=O)O)c(=O)c2c(O)c(Cc3cccc(Cl)c3F)ccc21 | 39.9 | 1.7 | 23.5
2 | CCCn1cc(C(=O)O)c(=O)c2c(O)c(Cc3cccc(Cl)c3F)ccc21 | 24.2 | 8.66 | 2.79
3 | CCCCn1cc(C(=O)O)c(=O)c2c(O)c(Cc3cccc(Cl)c3F)ccc21 | 19.9 | 2.47 | 8.09
4 | CC(C)n1cc(C(=O)O)c(=O)c2c(O)c(Cc3cccc(Cl)c3F)ccc21 | 26.5 | 5.97 | 4.44
5 | CC(C)Cn1cc(C(=O)O)c(=O)c2c(O)c(Cc3cccc(Cl)c3F)ccc21 | 19.5 | 5.63 | 3.47
6 | CCC(C)n1cc(C(=O)O)c(=O)c2c(O)c(Cc3cccc(Cl)c3F)ccc21 (stereo unspecified) | 30.7 | 16.8 | 1.83
7 | CC(C)(C)n1cc(C(=O)O)c(=O)c2c(O)c(Cc3cccc(Cl)c3F)ccc21 | 400 | 88.3 | 4.53
8 | O=C(O)c1cn(C2CC2)c2ccc(Cc3cccc(Cl)c3F)c(O)c2c1=O | 39.1 | 19.5 | 2.01
9 | O=C(O)c1cn(C2CCCC2)c2ccc(Cc3cccc(Cl)c3F)c(O)c2c1=O | 12.4 | 3.21 | 3.87
10 | O=C(O)c1cn(C2CCCCC2)c2ccc(Cc3cccc(Cl)c3F)c(O)c2c1=O | 17.4 | 6.18 | 2.81
11 | CC(C)[C@@H](CO)n1cc(C(=O)O)c(=O)c2c(O)c(Cc3cccc(Cl)c3F)ccc21 | 125 | 962 | 0.13
12 | COc1cc2c(cc1Cc1cccc(Cl)c1F)c(=O)c(C(=O)O)cn2[C@H](CO)C(C)C [ELVITEGRAVIR] | 17.2 | 81900 | 0.00021
